Reference: ChEMBL document CHEMBL1687886, “N-cyclic bay-substituted perylene G-quadruplex ligands have selective antiproliferative effects on cancer cells and induce telomere damage” (J Med Chem, 2011)
Calls of active or inactive are those of the source. No cut-off for these calls is given here.

Experiments:
Nucleic Acid [1] = test: Binding affinity to human DK66 duplex DNA structure assessed as first step association constant by electrospray ionization mass spectrometry; format: nucleic-acid assay
How it was run: (§1)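 ESI-MS in 150 mM ammonium acetate; DNA 5 μM final (per duplex or quadruplex unit); ligand at drug/DNA ratios 0.5 to 4. Methanol (15%) added just before injection, after binding equilibrium. K1 and K2 for 1:1 and 2:1 complexes, and % bound DNA, taken from relative peak intensities assuming equal response factors. At least three repeats.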

BJ [2] = test: Induction of DNA damage response in human BJ cells expressing SV40 early protein EHLT assessed as accumulation of gamma-H2AX foci in S-phase by Hoechst staining based Leica deconvolution microscopic analysis; format: functional
How it was run: (§2)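 BJ-EHLT cells co-immunostained for γ-H2AX and PCNA, nuclei counterstained with Hoechst, imaged by deconvolution microscopy. Percentages of γ-H2AX+/PCNA− and γ-H2AX+/PCNA+ nuclei scored. Mean of three independent experiments.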

BJ [3] = test: Antiproliferative activity against human BJ cells expressing TERT at 3 uM after 2 to 8 days by trypan blue assay; format: functional, cell-based; details: 0.5 uM, in the assay text read “at 0.5 uM” for “at 3 uM”
How it was run: (§3)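 Cells seeded at 5 ×10^4 per dish; compounds freshly dissolved and added to the medium 24 h after plating, at 0.5 μM or 3 μM (3 μM only for one derivative). Cell number by Coulter counting and viability by trypan blue exclusion daily, day 1 to day 8. Growth inhibition of treated vs untreated cells calculated at days 2, 4, 6 and 8. Representative experiments in quintuplicate, SD shown.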

Nucleic Acid [4] = test: Binding affinity to human 21-TT G-quadruplex DNA structure at 1:1 DNA to calf thymus DNA ratio by competitive inhibition assay; format: nucleic-acid assay; parameters: concentration or dose not given beside the values
How it was run: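 ESI-MS competition: quadruplex DNA and ligand each 5 μM final, plus calf thymus DNA at duplex/quadruplex ratios 1 and 5 (by phosphate concentration), in ammonium acetate. Percentage bound quadruplex and normalized bound quadruplex (N%) measured by mass spectrometry. SD over at least three independent experiments.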

Nucleic Acid [5] = test: Binding affinity to human 21-TT G-quadruplex DNA structure assessed as first step association constant by electrospray ionization mass spectrometry; format: nucleic-acid assay; how it was run: as §1
Nucleic Acid [6] = test: Binding affinity to human 21-TT G-quadruplex DNA structure assessed as bound DNA at 5:10 DNA to drug ratio by electrospray ionization mass spectrometry; format: nucleic-acid assay; how it was run: as §1
BJ [7] = test: Induction of DNA damage response in human BJ cells expressing SV40 early protein EHLT assessed as accumulation of PCNA in S-phase by Hoechst staining based Leica deconvolution microscopic analysis; format: functional, cell-based; how it was run: as §2
BJ [8] = test: Delocalization of POT1 protein from […] in human BJ cells expressing SV40 early protein EHLT after 72 hrs by chromatin immunoprecipitation assay; format: functional, cell-based
How it was run: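 BJ-EHLT cells treated 24 or 72 h. Formaldehyde-crosslinked chromatin immunoprecipitated with anti-TRF1, anti-TRF2 or anti-POT1; β-actin antibody as negative control. Precipitates blotted and probed for telomeric repeats (ALU probe as nonspecific). Densitometry gives percentage of precipitated DNA relative to input (10% and 1%). Four independent experiments, SD.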

BJ [9] = test: Cell cycle arrest in human BJ cells expressing TERT assessed as accumulation at G0/G1 stage at 0.5 uM after 72 hrs by propidium iodide staining based flow cytometry (reference value: 83%); format: ADME
Nucleic Acid [10] = test: Binding affinity to human DK66 duplex DNA structure assessed as bound DNA at 5:20 DNA to drug ratio by electrospray ionization mass spectrometry; format: nucleic-acid assay; how it was run: as §1
PC-3 = test: Antiproliferative activity against human PC3 after 2 to 8 days by trypan blue assay; format: functional, cell-based; how it was run: as §3
BJ [11] = test: Growth inhibition of human BJ cells expressing SV40 early region EHLT at 0.5 uM on day 8 by trypan blue assay; format: functional; details: 192 h, read-out: GI; how it was run: as §3
BJ [12] = test: Induction of DNA damage response in human BJ cells expressing human TERT assessed as phosphorylation of […] at 1 uM after 24 hrs by immunofluorescence; format: functional, cell-based
How it was run: (§4)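 BJ-EHLT and BJ-hTERT fibroblasts exposed to a range of concentrations for 24 h. Fixed in 2% formaldehyde, permeabilized in 0.25% Triton X-100, immunostained for γ-H2AX and 53BP1. Percentage of positive cells scored. Three independent experiments, SD.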

Nucleic Acid [13] = test: Binding affinity to human 21-TT G-quadruplex DNA structure assessed as bound DNA at 5:5 DNA to drug ratio by electrospray ionization mass spectrometry; format: nucleic-acid assay; how it was run: as §1
BJ [14] = test: Induction of DNA damage response in human BJ cells expressing SV40 early region EHLT assessed as phosphorylation of […] after 24 hrs by immunofluorescence method; format: functional, cell-based; how it was run: as §4
BJ [15] = test: Cell cycle arrest in human BJ cells expressing TERT assessed as accumulation at G2/M stage at 0.5 uM after 72 hrs by propidium iodide staining based flow cytometry (reference value: 5%); format: ADME
BJ [16] = test: Cell cycle arrest in human BJ cells expressing TERT assessed as accumulation at G2/M stage at 0.5 uM after 96 hrs by propidium iodide staining based flow cytometry (reference value: 4%); format: ADME
BJ [17] = test: Cell cycle arrest in human BJ cells expressing TERT assessed as accumulation at S stage at 0.5 uM after 96 hrs by propidium iodide staining based flow cytometry (reference value: 9%); format: ADME

Compound: O=C1c2ccc3c4ccc5c6c(cc(N7CCCCC7)c(c7ccc(c2c37)C(=O)N1CCOCCN1CCCCC1)c64)C(=O)N(CCOCCN1CCCCC1)C5=O
- log Ks (Nucleic Acid [1]): 3.9
- Activity (BJ [2]): 80%
- Activity (BJ [3]): Non-toxic
- Activity (Nucleic Acid [4]): 47%
- log Ks (Nucleic Acid [5]): 5.8
- Activity (Nucleic Acid [6]): 75%
- Activity (BJ [7]): Active
- Activity (BJ [8]): Active
- Activity (BJ [9]): 87.3%
- Activity (Nucleic Acid [10]): 21%
- Activity (PC-3): Active
- inhibition of growth at 0.5 µM (BJ [11]): 50%
- Activity (BJ [12]): inactive
- Activity (Nucleic Acid [13]): 56%
- Activity (BJ [14]): Active
- Activity (BJ [15]): 5.1%
- Activity (BJ [16]): 2.2%
- Activity (BJ [17]): 1.5%
